Article PMC6664420 (Drug Design, Development and Therapy, 2019)

Legend:
[1] = Pharmacokinetics after a single oral dose in healthy volunteers; assay type: in vivo, human
How it was run: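 Healthy men aged 20–50 y received a double-blind single oral dose of test compound mesylate (40–1280 mg) fasted; at 640 mg, dosing was repeated fed in period 2. Plasma was sampled from predose to 48 h, and urine was collected over 0–6, 6–12, 12–24 and 24–48 h. Analysis was UPLC-MS/MS, positive mode. Non-compartmental: linear-up/log-down AUC0-t. Dose proportionality used 95% CI of log-log slope. Food effect used a mixed-model GMR with 90% CI.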

[2] = Safety and tolerability after a single oral dose in healthy volunteers; assay type: in vivo, human
How it was run: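 Single-dose, double-blind, placebo-controlled (8:2 active:placebo) escalation in healthy men; tolerability through 48 h post-dose decided escalation. Monitoring covered AEs, physical exam, vital signs, 12-lead ECG, clinical laboratory tests, protein electrophoresis, and continuous pulse oximetry for 4 h post-dose. QTcmax and ΔQTcmax per dose group were compared with placebo by ANOVA and Dunnett's test, P<0.05.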

[3] = mice model; no method or reference given; cited from earlier work
[4] = no method or reference given; cited from earlier work
[5] = rats; ref Investigator's brochure, unpublished data; cited from earlier work
hERG current = conditions: preclinical study; ref Investigator's brochure, unpublished data; cited from earlier work
Gram-negative pathogens = conditions: ref Investigator's brochure, unpublished data; cited from earlier work
Streptococcus pneumonia = conditions: ref Investigator's brochure, unpublished data; cited from earlier work
[6] = cited from earlier work
[7] = all groups, total includes 1 placebo case per Table 2

CC(C)(C)[C@H](NC(=O)[C@H](CC1CCCC1)CN(O)C=O)C(=O)N1CCC(NCc2cc(F)c(F)cc2F)CC1 [IDP-73152]
effect of food on terminal half-life ([1]; 640 mg, fed vs fasted, P=0.779): not affected by food intake
GMR (with 90% CI) of AUC0-t, fed vs fasted ([1]; 640 mg, high-fat meal): 0.862 (0.811–0.917)
GMR (with 90% CI) of Cmax, fed vs fasted ([1]; 640 mg, high-fat meal): 0.638 (0.563–0.723)
decrease of Cmax by food ([1]; 640 mg, high-fat meal, fed vs fasted): 36.2%
decrease of Cmax by food ([1]; 640 mg, high-fat meal, fed vs fasted, listed as IDP-73152 mesylate): 36%
dose proportionality of AUC0-t ([1]; all dose ranges (40–1280 mg)): more than dose-proportional
dose proportionality of AUC0-t ([1]; range of 40–320 mg): dose-proportional
plasma level relative to MIC ([1]; single dose of 1280 mg, 12 hrs post-dose): above MIC level
Incidence of drug-related AE: Diarrhoea ([2]; 160 mg, N=8): 1
Incidence of drug-related AE: Nausea ([2]; 160 mg, N=8): 1
Incidence of drug-related AE: Abdominal pain ([2]; 320 mg, N=8): 1
Incidence of drug-related AE: Epigastric discomfort ([2]; 320 mg, N=8): 1
Incidence of drug-related AE: Abdominal discomfort ([2]; 640 mg, fasted state, N=8): 1
Incidence of drug-related AE: Headache ([2]; 1280 mg, N=8): 1
Incidence of drug-related AE: Nausea ([2]; 1280 mg, N=8): 4
severity of AEs ([2]; all dose groups): mild severity and not serious
drug-related headache, total [2, 7]: 2 cases
drug-related nausea, total [2, 7]: 6 cases
tolerability ([2]; single oral dose of up to 1280 mg): well tolerated
mean tmax [3]: 30 min
terminal half-life [3]: 63 min
volume of distribution [3]: 1.71 L/kg
bound to plasma protein [4]: 95.4%
distribution coefficient of the liver [5]: approximately 6.0
distribution coefficient of the lung [5]: ~3.5
inhibition of the hERG current (hERG current): concentration-dependent inhibition
MIC against Gram-negative pathogens (Gram-negative pathogens): unfavorable MIC value
PK/PD dependence of the antibiotic effect (Streptococcus pneumonia): AUC-dependent
in vitro antimicrobial activity, minimal inhibitory concentration (MIC) [6]: comparable to that of linezolid and vancomycin
